Sampled rows, rich in hits. Any-hit rate of the full collection: about 0.55%.
V1R ag counter: V1a receptor agonism, counter-screen for OXTR agonists; P37288; CHO-V1R cells, Fluo-8 calcium fluorescence, agonist mode; 0% DMSO, 100% 3 nM vasopressin; activation, % at 3 µM; actives 0.25% (n = 320,000); AID 2797;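 active = activation above the mean activation of all tested compounds plus 3 SD, per screening run, cut at about 20% in these data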;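 also: signal is peak over basal fluorescence ratio across a 100 second FLIPR read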
OXTR agonist: agonists of human oxytocin receptor; actives 0.32% (n = 320,000); CHO-OTR cells, Fluo-8 calcium fluorescence; normalized: DMSO 0%, oxytocin 100%; P30559; activation, % at 3 µM; AID 2435;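 active = activation above the mean of all tested compounds plus 3 SD, cutoff set per screening run, cut at about 20% in these data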;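 also: peak over basal fluorescence ratio from a 100 s FLIPR kinetic read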
zfTRPN1 agonist: activates the zebrafish TRPN1 channel. HEK293 zebrafish TRPN1-YFP, Fluo-8 calcium fluorescence; 100% = response to 87 µM carbachol. activation, % at 3 µM. actives 0.18% (n = 220,000);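 active = activation above its plate's cutoff, the mean activation of test wells on that plate plus 3 SD, cut at about 19% in these data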;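 also: 0% = DMSO alone and 100% = 87 µM carbachol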
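Material – zebrafish TRPN1-YFP in HEK293 cells · Doses – 3 µM single point · Schedule – dye 1 h 37 °C plus 30 min RT · Signal – Fluo-8 calcium fluorescence, excitation 470-495 nm, emission 515-575 nm · Read-out – % activation versus carbachol response · Control set – carbachol high, DMSO low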
OXTR potentiate: potentiates the human oxytocin receptor response; AID 2445; CHO-OTR cells, Fluo-8 calcium fluorescence, potentiator mode; 0% = oxytocin EC15, 100% = EC100; P30559; activation, % at 3 µM; actives 0.061% (n = 320,000);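 active = activation above that plate's cutoff, the mean activation of tested compounds plus 3 SD, cut at about 6.6% in these data, passing the limit was not always enough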;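 also: 100% uses oxytocin at 75 nM as the full agonist control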
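Material: CHO-OTR cells, human receptor; compound dosing: single dose, 3.0 µM nominal final compound concentration; schedule: 6 min compound pre-incubation at room temperature, 100 s kinetic read; measured by: kinetic Fluo-8 calcium fluorescence; read-out basis: % activation vs EC15 and EC100 oxytocin; controls: EC15 oxytocin alone as 0%, 75 nM oxytocin as 100%; replicates: singlicate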
TRPML3 ag: human mucolipin-3 channel agonism | Q8TDD5 | HEK293 TRPML3-YFP, Fluo-8 calcium fluorescence; 100% = the carbachol control signal | activation, % at 3 µM | actives 0.29% (n = 220,000) | AID 1448;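 active = activation above its plate's cutoff, the mean activation of the plate's test wells plus 3 SD, cut at about 12% in these data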;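 also: 0% = DMSO only wells and 100% = carbachol wells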
Target sequence (Q8TDD5 whole entry, looked up): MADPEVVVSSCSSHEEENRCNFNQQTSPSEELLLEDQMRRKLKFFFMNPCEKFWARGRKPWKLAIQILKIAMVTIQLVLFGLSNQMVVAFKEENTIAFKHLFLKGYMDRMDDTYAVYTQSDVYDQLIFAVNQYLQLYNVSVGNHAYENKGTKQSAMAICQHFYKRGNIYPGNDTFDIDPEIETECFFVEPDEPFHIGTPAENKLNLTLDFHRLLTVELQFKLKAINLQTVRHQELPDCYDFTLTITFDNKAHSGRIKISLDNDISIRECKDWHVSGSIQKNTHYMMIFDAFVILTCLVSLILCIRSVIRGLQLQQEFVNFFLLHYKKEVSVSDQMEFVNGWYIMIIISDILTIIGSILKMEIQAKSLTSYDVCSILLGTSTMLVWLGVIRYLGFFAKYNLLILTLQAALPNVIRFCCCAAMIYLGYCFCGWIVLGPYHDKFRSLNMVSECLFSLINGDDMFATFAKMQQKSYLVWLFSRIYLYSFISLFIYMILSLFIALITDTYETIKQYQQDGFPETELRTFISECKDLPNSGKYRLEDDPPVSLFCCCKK
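Test system: HEK293 cells stably carrying human TRPML3-YFP; Doses: single dose, 3 µM final nominal compound, 0.3% DMSO final; Schedule: dye loading 1 h 37 °C then 30 min ambient, 125 s read; Technique: Fluo-8 calcium fluorescence; Benchmarks: high control carbachol 87 µM, low control DMSO.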
TRPN1 counter: activates zebrafish TRPN1, counter-screen for TRPML3 agonists | shares compounds with TRPML3 ag | HEK293 zebrafish TRPN1-YFP, Fluo-8 calcium fluorescence; scaled: carbachol wells 100%, DMSO wells 0% | activation, % at 3 µM | actives 10% (n = 310) | AID 1525;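 active = mean activation over replicates above a set limit taken from the earlier TRPN1 channel primary screen, cut at about 19% in these data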;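 also: 100% = carbachol and 0% = 0.3% DMSO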
TRPML3 confirm: confirmation of human TRPML3 channel agonists | shares compounds with TRPML3 ag | HEK293 TRPML3-YFP, Fluo-8 calcium fluorescence; 100% set by carbachol, 0% by DMSO | activation, % at 3 µM | actives 80% (n = 310) | AID 1526;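 active = activation above a set limit derived from the earlier primary screen, cut at about 12% in these data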
OXTR ag confirm: confirmation of human oxytocin receptor agonists; shares compounds with OXTR agonist; CHO-OTR cells, Fluo-8 calcium fluorescence, agonist; activation, % at 3 µM; actives 20% (n = 390); AID 434963;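 active = mean activation above about 20% derived from the earlier single-dose screen, limit read from the data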;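 also: peak over minimum fluorescence ratio per well during a 100 second FLIPR read; 0% = DMSO alone and 100% = oxytocin high control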
V1aR counter 3x: counter-screen for oxytocin receptor agonists: V1a receptor agonists. actives 10% (n = 390). CHO-V1R cells, Fluo-8 calcium fluorescence, agonist. AID 434991. activation, % at 3 µM. shares compounds with OXTR agonist;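 active = mean activation over triplicate exceeds the hit threshold set in the earlier primary screen, cut at about 20% in these data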;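 also: peak over basal fluorescence ratio within a 100 second read; 0% = DMSO alone and 100% = 3 nM vasopressin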
V1aR agonist cf: human V1a receptor agonism, confirmation; shares compounds with V1R ag counter; CHO-V1R cells, Fluo-8 calcium fluorescence, agonist; activation, % at 3 µM; actives 20% (n = 180);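 active = average activation exceeds primary screen hit cutoff, cut at about 21% in these data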;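 also: peak over basal fluorescence ratio during a 100 s FLIPR read; 0% = DMSO only wells and 100% = 3 nM vasopressin wells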
OXTR ag counter: OXTR agonism, counter-screen for V1R agonists; shares compounds with V1R ag counter; AID 434969; activation, % at 3 µM; CHO-OTR cells, Fluo-8 calcium fluorescence, agonist; actives 10% (n = 180);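 active = mean activation over three repeats above the cutoff from the earlier oxytocin receptor agonist screen, cut at about 20% in these data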;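 also: peak over minimum fluorescence ratio within a 100 second FLIPR read; 0% = DMSO only wells and 100% = oxytocin high control wells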
* hit, by the source's call; . = no result given.

SMILES | V1R ag counter | OXTR agonist | zfTRPN1 agonist | OXTR potentiate | TRPML3 ag | TRPN1 counter | TRPML3 confirm | OXTR ag confirm | V1aR counter 3x | others
Cc1ccc(NCc2nnc(SCC(=O)c3ccc4c(c3)OCCO4)o2)c(C)c1 | 1.3 | 3.4 | 1.0 | -2.3 | 0.3 | . | . | . | .
CC(=O)c1sc2nc(-c3cccs3)cc(C(F)(F)F)c2c1N | 13.9 | 27.4* | 11.5 | -18.0 | 5.2 | . | . | 40.0* | 52.1*
COc1ccc(NC(=O)C/C(C)=N/NC(=O)c2cccs2)c([N+](=O)[O-])c1 | 0.6 | -1.4 | . | -10.2 | . | . | . | . | .
CC12CCC(C(=O)N(CSC(=S)N/N=C\c3ccccc3Cl)C1=O)C2(C)C (configuration not stated) | 0.5 | -1.8 | -0.6 | -10.9 | 38.4* | -1.1 | -0.2 | . | .
COc1ccccc1NS(=O)(=O)c1cc(C(=O)NCCC(C)C)ccc1F | 1.0 | -0.2 | 8.8 | -6.2 | 16.6* | 22.4* | 35.1* | . | .
CCCCC(=O)NC(=S)Nc1c(C)cc(Br)cc1C | -0.7 | -2.0 | 0.1 | -4.2 | 0.4 | . | . | . | .
CCN1/C(=C\c2ccc3cc(C)ccc3[n+]2CC)Sc2cc(C)c(C)cc21 | . | . | 14.9 | . | 9.5 | . | . | . | .
CSc1ccc2c(c1)C(N1CCN(C)CC1)Cc1ccc(F)cc1S2 (configuration not stated) | 10.0 | 25.8* | . | -8.3 | . | . | . | 3.8 | 0.8
CCN1C(=O)[C@H]2[C@@H](c3ccc(OC)cc3)N3C(=O)CN(CCOC)C(=O)[C@@]3(Cc3ccccc3)[C@H]2C1=O | -0.1 | 0.6 | . | 9.0 | . | . | . | . | .
COc1cc(C(=O)NC(=S)NNC(=O)[C@H]2C[C@@H]2c2ccccc2)cc(OC)c1OC | 10.4 | 27.6* | 11.2 | -16.2 | 13.9* | 25.1* | 32.6* | 12.1 | 19.4
O=C(c1ccccc1)c1ccc(O)cc1O | 30.2* | 23.5* | 17.8 | -7.4 | 17.7* | 11.1 | 7.8 | . | .
Cc1ccc(-c2ccc(=O)n(Cc3ccc(F)cc3)n2)cc1 | 21.7* | 4.6 | . | -15.6 | . | . | . | . | . | V1aR agonist cf=2.2;OXTR ag counter=-0.7
CC(=O)Nc1ccc(/C(C)=N/Nc2nc(Nc3cccc4ccccc34)nc(N3CCOCC3)n2)cc1 | 12.1 | 24.7* | 9.3 | -13.5 | 4.6 | . | . | -0.5 | -0.2
O=C(Cc1cccs1)N(Cc1ccco1)C1(C(=O)NC2CCCC2)CCCCC1 | 5.8 | 20.1* | -2.3 | -19.2 | -0.3 | . | . | -0.5 | 0.0
C=CCNC(=O)CSc1nnc(C(CC)N(C)C)n1C1CCCCC1 (configuration not stated) | -0.2 | 0.1 | 0.2 | 0.4 | 0.8 | . | . | . | .
c1ccc2c(c1)OCCOCCOCCOCCOCCOc1ccccc1OCCOCCOCCO2 | 13.2 | 21.0* | 11.4 | -10.6 | 11.6* | 25.0* | 10.9 | 10.2 | 11.9
O=C(Nc1nc(-c2ccc(S(=O)(=O)N3CCOCC3)cc2)cs1)c1ccccc1 | 5.3 | 9.8 | 6.6 | -16.3 | 1.2 | . | . | . | .
Cn1c(=O)c2c(SCC(=O)N3CCOCC3)nc(-c3ccccc3Cl)nc2n(C)c1=O | -0.5 | 0.1 | . | -7.5 | . | . | . | . | .
COC1=CC(=Cc2c(N)n3nc(CC(=O)N4CCOCC4)sc3nc2=O)C=C(OC)C1=O | 7.9 | 20.5* | . | -0.2 | . | . | . | 55.2* | 96.9*
COc1ccc(C(C(=O)NC2CCCC2)N(Cc2ccccc2)C(=O)c2nsc(Cl)c2Cl)cc1 (configuration not stated) | 1.7 | -0.2 | -1.5 | -8.4 | 17.0* | -0.3 | 24.5* | . | .
Cc1ccccc1OCCNc1cc(N2CC(C)NC(C)C2)ccc1[N+](=O)[O-] (configuration not stated) | 14.4 | 20.3* | 7.2 | -7.4 | 2.6 | . | . | 13.1 | 4.6
CCOC(=O)c1ccc2c(c1)N(C)C(=O)c1ccccc1S2 | -1.3 | -2.6 | . | -6.0 | . | . | . | . | .
CC(C)(CNC(=O)c1ccc(S(=O)(=O)Nc2ccc(Cl)cc2)cc1)N1CCOCC1 | 14.8 | 21.4* | . | -11.8 | . | . | . | 9.9 | 5.7
CC1=CC(=O)c2ccccc2C1=O | -0.1 | -0.6 | 1.5 | -5.6 | 1.1 | . | . | . | .
O=C(COc1ccccc1)Nc1cc(NC(=O)COc2ccccc2)cc(C(=O)O)c1 | 0.3 | 0.3 | . | -4.0 | . | . | . | . | .
SMILES | V1R ag counter | OXTR agonist | zfTRPN1 agonist | OXTR potentiate | TRPML3 ag | TRPN1 counter | TRPML3 confirm | OXTR ag confirm | V1aR counter 3x | others
O=C(N[C@@H](Cc1ccccc1)C(=O)N1CCN(S(=O)(=O)c2ccccc2F)CC1)c1ccco1 | 0.5 | 0.1 | . | -0.3 | . | . | . | . | .
CCOc1cc(C(=S)N2CCOCC2)ccc1OC(=O)c1cc(OC)c(OC)c(OC)c1 | 1.1 | 0.4 | . | -1.8 | . | . | . | . | .
CCc1ccc(S(=O)(=O)Nc2ccc(O)c3c(=O)cc(-c4ccccc4Cl)oc23)cc1 | -1.8 | -2.0 | . | -12.4 | . | . | . | . | .
CCOc1ccc(/C=C2/SC(=S)N(C(C(=O)O)c3ccccc3)C2=O)cc1OCC (configuration not stated) | . | . | 1.0 | . | 0.6 | . | . | . | .
CC1=CC(C)(C)N(C(=O)CSc2nnc(C)s2)c2ccc(C)cc21 | -0.6 | -2.2 | -1.3 | -1.4 | -0.8 | . | . | . | .
Cc1cc(F)ccc1NC(=O)Cn1c(C)csc1=O | -1.1 | 0.1 | . | 3.4 | . | . | . | . | .
O=C1c2cccc3c(N4CCCCC4)ccc(c23)C(=O)N1CCO | 22.3* | 15.7 | 8.2 | -24.6 | 12.8* | 18.2 | 10.3 | . | . | V1aR agonist cf=31.7*;OXTR ag counter=18.5
Cc1cc(C)c(C2=NOC3C4CCC(C4)C23)c(C)c1 (configuration not stated) | -0.9 | -2.5 | -0.7 | -1.5 | 24.2* | -1.6 | 104.1* | . | .
CCCCCCOc1ccc(OCC(O)CN2C(=O)NC(C)(C)C2=O)cc1 (configuration not stated) | 14.4 | 23.7* | 0.6 | -11.0 | -0.5 | . | . | 4.7 | 1.9
O=C(CP(=O)(c1ccccc1)c1ccccc1)Nc1nc2ccc(Cl)cc2s1 | 0.7 | 0.6 | 0.8 | -7.8 | 0.3 | . | . | . | .

Source: PubChem BioAssay
